From publication PMC4492447 (Journal of medicinal chemistry, 2012)

Tests used:
[1] = SD rats, 2–3 h postdose; cited from earlier work
[2] = biological target: T1, CB1 (Homo sapiens, UniProt P21554); assay type: cell-based
[3] = tested on: MDCK-mdr1 cells; assay: MDCK-mdr1 permeability assay; assay type: in vitro ADME, canine; conditions: apical to basal, 10 μM, 1 h at 37 °C
Procedure, shortened: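 MDCK cells transfected with human MDR1 grown on filters for 4 days to confluence in DMEM/F12 with 10% FBS and antibiotics. Test compound added apically in HBSS with 25 mM D-glucose, HEPES-buffered to pH 7.4. Apical and basal samples collected, dried under nitrogen, and quantified by LC-MS/MS in MRM mode. Percent transfer apical to basal reported; mean of 2–3 measurements.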

[4] = pharmacokinetic evaluation in vivo, plasma and brain levels after oral dosing; design: species or system Sprague–Dawley rats
[5] = metabolic stability in human hepatic S9 fraction; assay type: in vitro ADME
Procedure, shortened: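 Pooled mixed-gender human hepatic S9 at 1 mg/mL, test compound at 10 μM final. Buffer: 50 mM potassium phosphate pH 7.4, 3 mM MgCl2, NADPH-regenerating system (1 mM NADP, 5 mM glucose-6-phosphate, 1 unit/mL G6PDH). Triplicates sampled at 0, 15, 30, 60, 120 min. Stopped with 3 vol acetonitrile; LC-MS/MS against standard curves in blank matrix. Read-out is percent remaining.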

[6] = biological target: T1, CB1; assay type: binding; conditions: selectivity, [3H]CP55940 displacement

T1 sequence (P21554 whole entry): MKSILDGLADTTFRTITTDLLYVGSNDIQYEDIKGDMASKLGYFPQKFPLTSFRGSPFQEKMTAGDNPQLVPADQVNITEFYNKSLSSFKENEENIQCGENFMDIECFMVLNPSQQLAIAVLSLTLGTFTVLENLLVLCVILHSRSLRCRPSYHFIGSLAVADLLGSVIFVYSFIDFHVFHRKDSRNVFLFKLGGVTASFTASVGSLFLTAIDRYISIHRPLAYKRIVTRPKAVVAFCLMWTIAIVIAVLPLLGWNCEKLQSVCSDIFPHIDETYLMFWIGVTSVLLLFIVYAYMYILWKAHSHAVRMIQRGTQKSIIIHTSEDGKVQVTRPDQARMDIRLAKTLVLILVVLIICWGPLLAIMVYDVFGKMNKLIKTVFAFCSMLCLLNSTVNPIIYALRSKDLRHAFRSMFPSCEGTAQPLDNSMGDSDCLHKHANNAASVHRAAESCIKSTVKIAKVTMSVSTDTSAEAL

Row | SMILES | Kb [2] | other results
1 | CCNC1(C(N)=O)CCN(c2ncnc3c2nc(-c2ccccc2Cl)n3-c2ccc(Cl)cc2)CC1 [Compound 2, otenabant] |  | brain exposure [1]: ~33%
2 | CC(C)(C)OC(=O)NC1(c2ccccc2)CCN(c2ncnc3c2nc(-c2ccccc2Cl)n3-c2ccc(Cl)cc2)CC1 [Compound 10, tert-Butyl N-{1-[8-(2-chlorophenyl)-9-(4-chlorophenyl)-9H-purin-6-yl]-4-phenylpiperidin-4-yl}carbamate] | 3.9 nM | MDCK-mdr1 A to B [3]: <1%
3 | NC1(c2ccccc2)CCN(c2ncnc3c2nc(-c2ccccc2Cl)n3-c2ccc(Cl)cc2)CC1 [Compound 11, 1-[8-(2-Chlorophenyl)-9-(4-chlorophenyl)-9H-purin-6-yl]-4-phe-nylpiperidin-4-amine] | 15.9 nM | MDCK-mdr1 A to B [3]: <1%
4 | CS(=O)(=O)NC1(c2ccccc2)CCN(c2ncnc3c2nc(-c2ccccc2Cl)n3-c2ccc(Cl)cc2)CC1 [Compound 12, N-{1-[8-(2-Chlorophenyl)-9-(4-chlorophenyl)-9H-purin-6-yl]-4-phenylpiperidin-4-yl}methanesulfonamide] |  | MDCK-mdr1 A to B [3]: <1%; brain penetration (in words) ([4]; SD rats, 10 mg/kg oral): limited brain penetration; time post dose of maximum concentration ([4]; SD rats, 10 mg/kg oral): 240 min; clearance (in words) ([4]; oral dosing in rats, 10 mg/kg): favorable clearance; oral absorption (in words) ([4]; oral dosing in rats, 10 mg/kg): excellent oral absorption
5 | CC(C)(C)NC(=O)NC1(c2ccccc2)CCN(c2ncnc3c2nc(-c2ccccc2Cl)n3-c2ccc(Cl)cc2)CC1 [Compound 13a, 3-tert-Butyl-1-{1-[8-(2-chlorophenyl)-9-(4-chlorophenyl)-9H-purin-6-yl]-4-phenylpiperidin-4-yl}urea] | 19.2 nM | MDCK-mdr1 A to B [3]: <1%; metabolism in S9 fraction (in words) [5]: significant metabolism
6 | CCNC(=O)NC1(c2ccccc2)CCN(c2ncnc3c2nc(-c2ccccc2Cl)n3-c2ccc(Cl)cc2)CC1 [Compound 13b, 1-{1-[8-(2-Chlorophenyl)-9-(4-chlorophenyl)-9H-purin-6-yl]-4-phenylpiperidin-4-yl}-3-ethylurea] | 443 nM | 
7 | CCCCNC(=O)NC1(c2ccccc2)CCN(c2ncnc3c2nc(-c2ccccc2Cl)n3-c2ccc(Cl)cc2)CC1 [Compound 13e, 3-Butyl-1-{1-[8-(2-chlorophenyl)-9-(4-chlorophenyl)-9H-purin-6-yl]-4-phenylpiperidin-4-yl}urea] | 62 nM | 
8 | CCOC(=O)CNC(=O)NC1(c2ccccc2)CCN(c2ncnc3c2nc(-c2ccccc2Cl)n3-c2ccc(Cl)cc2)CC1 [Compound 13f, Ethyl 2-[({1-[8-(2-chlorophenyl)-9-(4-chlorophenyl)-9H-purin-6-yl]-4-phenylpiperidin-4-yl}carbamoyl)amino]acetate] | 171 nM | 
9 | O=C(NC1CCCCC1)NC1(c2ccccc2)CCN(c2ncnc3c2nc(-c2ccccc2Cl)n3-c2ccc(Cl)cc2)CC1 [Compound 13g, 3-{1-[8-(2-Chlorophenyl)-9-(4-chlorophenyl)-9H-purin-6-yl]-4-phenylpiperidin-4-yl}-1-cyclohexylurea] | 199 nM | 
10 | Clc1ccc(-n2c(-c3ccccc3Cl)nc3c(NC4CCNCC4)ncnc32)cc1 [Compound 14b, 8-(2-Chlorophenyl)-9-(4-chlorophenyl)-N-(piperidin-4-yl)-9H-purin-6-amine] | 5710 nM | 
11 | CCNC(=O)N1CCC(Nc2ncnc3c2nc(-c2ccccc2Cl)n3-c2ccc(Cl)cc2)CC1 [Compound 14c, 4-{[8-(2-Chlorophenyl)-9-(4-chlorophenyl)-9H-purin-6-yl]amino}-N-ethylpiperidine-1-carboxamide] | 1150 nM | 
12 | CC(C)NC(=O)N1CCC(Nc2ncnc3c2nc(-c2ccccc2Cl)n3-c2ccc(Cl)cc2)CC1 [Compound 14d, 4-{[8-(2-Chlorophenyl)-9-(4-chlorophenyl)-9H-purin-6-yl]amino}-N-(propan-2-yl)piperidine-1-carboxamide] | 495 nM | 
13 | CCCNC(=O)N1CCC(Nc2ncnc3c2nc(-c2ccccc2Cl)n3-c2ccc(Cl)cc2)CC1 [Compound 14e, 4-{[8-(2-Chlorophenyl)-9-(4-chlorophenyl)-9H-purin-6-yl]amino}-N-propylpiperidine-1-carboxamide] | 1960 nM | 
14 | CCCCNC(=O)N1CCC(Nc2ncnc3c2nc(-c2ccccc2Cl)n3-c2ccc(Cl)cc2)CC1 [Compound 14f, N-Butyl-4-{[8-(2-chlorophenyl)-9-(4-chlorophenyl)-9H-purin-6-yl]amino}piperidine-1-carboxamide] |  | CB2/CB1 Ki ratio [6]: >5
15 | CS(=O)(=O)N1CCC(Nc2ncnc3c2nc(-c2ccccc2Cl)n3-c2ccc(Cl)cc2)CC1 [Compound 14g, 8-(2-Chlorophenyl)-9-(4-chlorophenyl)-N-(1-methanesulfonylpiperidin-4-yl)-9H-purin-6-amine] | 1650 nM | 
16 | CCNC(=O)N1CCC[C@@H](Nc2ncnc3c2nc(-c2ccccc2Cl)n3-c2ccc(Cl)cc2)C1 [Compound 15c, (3R)-3-{[8-(2-Chlorophenyl)-9-(4-chlorophenyl)-9H-purin-6-yl]-amino}-N-ethylpiperidine-1-carboxamide] | 1500 nM | 
17 | CC(=O)N1CCC[C@@H](Nc2ncnc3c2nc(-c2ccccc2Cl)n3-c2ccc(Cl)cc2)C1 [Compound 15d, 1-[(3R)-3-{[8-(2-Chlorophenyl)-9-(4-chlorophenyl)-9H-purin-6-yl]-amino}piperidin-1-yl]ethan-1-one] | 920 nM | 
18 | CS(=O)(=O)N1CCC[C@@H](Nc2ncnc3c2nc(-c2ccccc2Cl)n3-c2ccc(Cl)cc2)C1 [Compound 15e, 8-(2-Chlorophenyl)-9-(4-chlorophenyl)-N-[(3R)-1-methanesulfonylpiperidin-3-yl]-9H-purin-6-amine] | 346 nM | 
19 | CCNC(=O)N1CCC[C@H](Nc2ncnc3c2nc(-c2ccccc2Cl)n3-c2ccc(Cl)cc2)C1 [Compound 16c, (3S)-3-{[8-(2-Chlorophenyl)-9-(4-chlorophenyl)-9H-purin-6-yl]-amino}-N-ethylpiperidine-1-carboxamide] | 1150 nM | 
20 | CC(=O)N1CCC[C@H](Nc2ncnc3c2nc(-c2ccccc2Cl)n3-c2ccc(Cl)cc2)C1 [Compound 16d, 1-[(3S)-3-{[8-(2-Chlorophenyl)-9-(4-chlorophenyl)-9H-purin-6-yl]-amino}piperidin-1-yl]ethan-1-one] | 4450 nM | 
21 | CS(=O)(=O)N1CCC[C@H](Nc2ncnc3c2nc(-c2ccccc2Cl)n3-c2ccc(Cl)cc2)C1 [Compound 16e, 8-(2-Chlorophenyl)-9-(4-chlorophenyl)-N-[(3S)-1-methanesulfonylpiperidin-3-yl]-9H-purin-6-amine] | 6040 nM | 
22 | CCNC(=O)NC1CCN(c2ncnc3c2nc(-c2ccccc2Cl)n3-c2ccc(Cl)cc2)CC1 [Compound 17c, 1-{1-[8-(2-Chlorophenyl)-9-(4-chlorophenyl)-9H-purin-6-yl]-piperidin-4-yl}-3-ethylurea] | 149 nM | 
23 | CC(C)NC(=O)NC1CCN(c2ncnc3c2nc(-c2ccccc2Cl)n3-c2ccc(Cl)cc2)CC1 [Compound 17d, 1-{1-[8-(2-Chlorophenyl)-9-(4-chlorophenyl)-9H-purin-6-yl]-piperidin-4-yl}-3-(propan-2-yl)urea] | 133 nM | 
24 | CCCNC(=O)NC1CCN(c2ncnc3c2nc(-c2ccccc2Cl)n3-c2ccc(Cl)cc2)CC1 [Compound 17e, 1-{1-[8-(2-chlorophenyl)-9-(4-chlorophenyl)-9H-purin-6-yl]-piperidin-4-yl}-3-propylurea] | 132 nM | 
25 | CCCCNC(=O)NC1CCN(c2ncnc3c2nc(-c2ccccc2Cl)n3-c2ccc(Cl)cc2)CC1 [Compound 17f, 3-Butyl-1-{1-[8-(2-chlorophenyl)-9-(4-chlorophenyl)-9H-purin-6-yl]piperidin-4-yl}urea] | 49 nM | 
26 | CC(=O)NC1CCN(c2ncnc3c2nc(-c2ccccc2Cl)n3-c2ccc(Cl)cc2)CC1 [Compound 17g, N-{1-[8-(2-Chlorophenyl)-9-(4-chlorophenyl)-9H-purin-6-yl]-piperidin-4-yl}acetamide] | 631 nM | 
27 | CS(=O)(=O)NC1CCN(c2ncnc3c2nc(-c2ccccc2Cl)n3-c2ccc(Cl)cc2)CC1 [Compound 17h, N-{1-[8-(2-Chlorophenyl)-9-(4-chlorophenyl)-9H-purin-6-yl]-piperidin-4-yl}methanesulfonamide] | 71 nM | 
